From ChEMBL document CHEMBL3425440, “ent-Kaurane Diterpenoids from Chinese Liverworts and Their Antitumor Activities through Michael Addition As Detected in Situ by a Fluorescence Probe” (J Med Chem, 2015) come the findings set out here.

pIC50: −log10 of the molar value.

Tested on in one assay: not listed separately
Kind of assay: Cytotoxicity against human PC3 cells assessed as cell viability after 24 hrs by MTT assay. The class given is functional, cell-based. Particulars: PC-3, 24 h. The method, boiled down: (§1)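 Cells grown to about 50−70% confluence at 37 °C, 5% CO2, then exposed to compounds 24 h (DMSO vehicle control, cisplatin positive control). MTT (5 mg/mL stock) added for 4 h, formazan dissolved in DMSO, absorbance read at 570 nm. IC50 derived from percent viability; at least three independent experiments, mean ± SD.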
(Formazan colour is commonly taken as a measure of viable cells.)
Turning to `C[C@H]1C(=O)[C@@]23CC[C@@H]4C(C)(C)[C@H](O)CC[C@@]4(C)[C@@H]2[C@@H](O)C[C@@H]1C3`, the pIC50 was less than 4.30.

As to `C=C1C[C@]23C[C@H]1CC[C@H]2[C@]1(C)CCCC(C)(C)[C@H]1C[C@H]3O`, the negative logarithm of the IC50 (pIC50) was less than 4.30.

As for `C=C1[C@@H]2C[C@@H](O)[C@H]3[C@]4(C)CCCC(C)(C)[C@H]4CC[C@]3(C2)[C@@H]1O`, the negative-log IC50 (pIC50) is less than 4.30.

Tested on in the next assay: not listed separately
In words: Cytotoxicity against human T24 cells assessed as cell viability after 24 hrs by MTT assay. The format is functional, cell-based. Particulars: T-24, 24 h. The method, boiled down: as §1
Regarding `C[C@H]1C(=O)[C@@]23CC[C@@H]4C(C)(C)[C@H](O)CC[C@@]4(C)[C@@H]2[C@@H](O)C[C@@H]1C3`, the pIC50 is less than 4.30.

Consider `C=C1C[C@]23C[C@H]1CC[C@H]2[C@]1(C)CCCC(C)(C)[C@H]1C[C@H]3O`, for which the pIC50 is less than 4.30.

On to `C=C1[C@@H]2C[C@@H](O)[C@H]3[C@]4(C)CCCC(C)(C)[C@H]4CC[C@]3(C2)[C@@H]1O`, for which the pIC50 was less than 4.30.

Tested on in a further assay: not listed separately
In words: Cytotoxicity against human RWPE1 cells assessed as cell viability after 24 hrs by MTT assay. The class given is cell-based. Particulars: RWPE-1, 24 h. In short, it runs like this: as §1
For `C[C@H]1C(=O)[C@@]23CC[C@@H]4C(C)(C)[C@H](O)CC[C@@]4(C)[C@@H]2[C@@H](O)C[C@@H]1C3`, the pIC50 is less than 4.30.

`C=C1C[C@]23C[C@H]1CC[C@H]2[C@]1(C)CCCC(C)(C)[C@H]1C[C@H]3O`: the pIC50 is less than 4.30.

In the case of `C=C1[C@@H]2C[C@@H](O)[C@H]3[C@]4(C)CCCC(C)(C)[C@H]4CC[C@]3(C2)[C@@H]1O`, the negative-log IC50 (pIC50) is less than 4.30.

In a further assay the test system is LoVo. In words: Cytotoxicity against human LoVo cells assessed as cell viability after 24 hrs by MTT assay.
Conditions: not given
The format is functional, cell-based. The method, boiled down: as §1
As for `C[C@H]1C(=O)[C@@]23CC[C@@H]4C(C)(C)[C@H](O)CC[C@@]4(C)[C@@H]2[C@@H](O)C[C@@H]1C3`, the pIC50 is less than 4.30.

As for `C=C1C[C@]23C[C@H]1CC[C@H]2[C@]1(C)CCCC(C)(C)[C@H]1C[C@H]3O`, the negative-log IC50 (pIC50) was less than 4.30.

Regarding `C=C1[C@@H]2C[C@@H](O)[C@H]3[C@]4(C)CCCC(C)(C)[C@H]4CC[C@]3(C2)[C@@H]1O`, the pIC50 is less than 4.30.

Another assay deals with MDA-MB-231. In words: Cytotoxicity against human MDA-MB-231 cells assessed as cell viability after 24 hrs by MTT assay. The format is functional, cell-based. Particulars: MDA-MB-231, 24 h. The method, boiled down: as §1
Consider `C[C@H]1C(=O)[C@@]23CC[C@@H]4C(C)(C)[C@H](O)CC[C@@]4(C)[C@@H]2[C@@H](O)C[C@@H]1C3`, for which the pIC50 is less than 4.30.

`C=C1C[C@]23C[C@H]1CC[C@H]2[C@]1(C)CCCC(C)(C)[C@H]1C[C@H]3O`: the pIC50 was less than 4.30.

As to `C=C1[C@@H]2C[C@@H](O)[C@H]3[C@]4(C)CCCC(C)(C)[C@H]4CC[C@]3(C2)[C@@H]1O`, the pIC50 was less than 4.30.

Tested on in another assay: not listed separately
In words: Cytotoxicity against human SH-SY5Y cells assessed as cell viability after 24 hrs by MTT assay. The format is functional, cell-based.
Conditions: not given
The method, boiled down:
as §1
For the compound `C[C@H]1C(=O)[C@@]23CC[C@@H]4C(C)(C)[C@H](O)CC[C@@]4(C)[C@@H]2[C@@H](O)C[C@@H]1C3`, the pIC50 is less than 4.30.

With `C=C1C[C@]23C[C@H]1CC[C@H]2[C@]1(C)CCCC(C)(C)[C@H]1C[C@H]3O`, the pIC50 was less than 4.30.

For `C=C1[C@@H]2C[C@@H](O)[C@H]3[C@]4(C)CCCC(C)(C)[C@H]4CC[C@]3(C2)[C@@H]1O`, the pIC50 was less than 4.30.

Tested on in a further assay: not listed separately
In words: Cytotoxicity against human Saos2 cells assessed as cell viability after 24 hrs by MTT assay. The format is functional, cell-based. Particulars: SAOS-2, 24 h. The method, boiled down:
as §1
Take `C[C@H]1C(=O)[C@@]23CC[C@@H]4C(C)(C)[C@H](O)CC[C@@]4(C)[C@@H]2[C@@H](O)C[C@@H]1C3`: the pIC50 was less than 4.30.

Regarding `C=C1C[C@]23C[C@H]1CC[C@H]2[C@]1(C)CCCC(C)(C)[C@H]1C[C@H]3O`, the pIC50 is less than 4.30.

With `C=C1[C@@H]2C[C@@H](O)[C@H]3[C@]4(C)CCCC(C)(C)[C@H]4CC[C@]3(C2)[C@@H]1O`, the pIC50 is less than 4.30.

Tested on in the next assay: not listed separately
In words: Cytotoxicity against human HL60 cells assessed as cell viability after 24 hrs by MTT assay. Particulars: HL-60, 24 h. The class given is functional, cell-based. In short, it runs like this:
as §1
`C[C@H]1C(=O)[C@@]23CC[C@@H]4C(C)(C)[C@H](O)CC[C@@]4(C)[C@@H]2[C@@H](O)C[C@@H]1C3`: the pIC50 was less than 4.30.

Regarding `C=C1C[C@]23C[C@H]1CC[C@H]2[C@]1(C)CCCC(C)(C)[C@H]1C[C@H]3O`, the pIC50 is less than 4.30.

Turning to `C=C1[C@@H]2C[C@@H](O)[C@H]3[C@]4(C)CCCC(C)(C)[C@H]4CC[C@]3(C2)[C@@H]1O`, the pIC50 is less than 4.30.

Tested on in the next assay: not listed separately
In words: Cytotoxicity against human SKOV3 cells assessed as cell viability after 24 hrs by MTT assay. The format is functional, cell-based. Particulars: SK-OV-3, 24 h. The method, boiled down:
as §1
On to `C[C@H]1C(=O)[C@@]23CC[C@@H]4C(C)(C)[C@H](O)CC[C@@]4(C)[C@@H]2[C@@H](O)C[C@@H]1C3`, for which the pIC50 was less than 4.30.

Take `C=C1C[C@]23C[C@H]1CC[C@H]2[C@]1(C)CCCC(C)(C)[C@H]1C[C@H]3O`: the pIC50 is less than 4.30.

In the case of `C=C1[C@@H]2C[C@@H](O)[C@H]3[C@]4(C)CCCC(C)(C)[C@H]4CC[C@]3(C2)[C@@H]1O`, the pIC50 is less than 4.30.

The test system of another assay is LNCaP. In words: Cytotoxicity against human LNCAP cells assessed as cell viability after 24 hrs by MTT assay. The class given is functional, cell-based.
Conditions: not given
The method, boiled down:
as §1
Regarding `C[C@H]1C(=O)[C@@]23CC[C@@H]4C(C)(C)[C@H](O)CC[C@@]4(C)[C@@H]2[C@@H](O)C[C@@H]1C3`, the pIC50 was less than 4.30.

For `C=C1C[C@]23C[C@H]1CC[C@H]2[C@]1(C)CCCC(C)(C)[C@H]1C[C@H]3O`, the pIC50 was less than 4.30.

For the compound `C=C1[C@@H]2C[C@@H](O)[C@H]3[C@]4(C)CCCC(C)(C)[C@H]4CC[C@]3(C2)[C@@H]1O`, the negative logarithm of the IC50 (pIC50) was less than 4.30.

A further assay concerns K562. In words: Cytotoxicity against human K562 cells assessed as cell viability after 24 hrs by MTT assay. The format is functional, cell-based. The settings on record: K562, 24 h. In short, it runs like this:
as §1
With `C[C@H]1C(=O)[C@@]23CC[C@@H]4C(C)(C)[C@H](O)CC[C@@]4(C)[C@@H]2[C@@H](O)C[C@@H]1C3`, the pIC50 is less than 4.30.

In the case of `C=C1C[C@]23C[C@H]1CC[C@H]2[C@]1(C)CCCC(C)(C)[C@H]1C[C@H]3O`, the pIC50 is less than 4.30.

For `C=C1[C@@H]2C[C@@H](O)[C@H]3[C@]4(C)CCCC(C)(C)[C@H]4CC[C@]3(C2)[C@@H]1O`, the pIC50 was less than 4.30.

The test system of the next assay is NCI-H1299. In words: Cytotoxicity against human NCI-H1299 cells assessed as cell viability after 24 hrs by MTT assay. The format is functional, cell-based. The settings on record: NCI-H1299, 24 h. In short, it runs like this:
as §1
Take `C[C@H]1C(=O)[C@@]23CC[C@@H]4C(C)(C)[C@H](O)CC[C@@]4(C)[C@@H]2[C@@H](O)C[C@@H]1C3`: the pIC50 was less than 4.30.

Turning to `C=C1C[C@]23C[C@H]1CC[C@H]2[C@]1(C)CCCC(C)(C)[C@H]1C[C@H]3O`, the negative-log IC50 (pIC50) is less than 4.30.

Consider `C=C1[C@@H]2C[C@@H](O)[C@H]3[C@]4(C)CCCC(C)(C)[C@H]4CC[C@]3(C2)[C@@H]1O`, for which the negative-log IC50 (pIC50) is less than 4.30.

The test system of a further assay is DU-145. Kind of assay: Cytotoxicity against human DU145 cells assessed as cell viability after 24 hrs by MTT assay. The class given is functional, cell-based. The settings on record: DU-145, 24 h. The method, boiled down: as §1
Regarding `C[C@H]1C(=O)[C@@]23CC[C@@H]4C(C)(C)[C@H](O)CC[C@@]4(C)[C@@H]2[C@@H](O)C[C@@H]1C3`, the pIC50 was less than 4.30.

Consider `C=C1C[C@]23C[C@H]1CC[C@H]2[C@]1(C)CCCC(C)(C)[C@H]1C[C@H]3O`, for which the pIC50 was less than 4.30.

For the compound `C=C1[C@@H]2C[C@@H](O)[C@H]3[C@]4(C)CCCC(C)(C)[C@H]4CC[C@]3(C2)[C@@H]1O`, the pIC50 was less than 4.30.

Tested on in another assay: not listed separately
Kind of assay: Cytotoxicity against human A172 cells assessed as cell viability after 24 hrs by MTT assay. The class given is functional, cell-based. Particulars: A 172, 24 h. The method, boiled down:
as §1
As for `C[C@H]1C(=O)[C@@]23CC[C@@H]4C(C)(C)[C@H](O)CC[C@@]4(C)[C@@H]2[C@@H](O)C[C@@H]1C3`, the pIC50 is less than 4.30.

`C=C1C[C@]23C[C@H]1CC[C@H]2[C@]1(C)CCCC(C)(C)[C@H]1C[C@H]3O`: the pIC50 is less than 4.30.

Regarding `C=C1[C@@H]2C[C@@H](O)[C@H]3[C@]4(C)CCCC(C)(C)[C@H]4CC[C@]3(C2)[C@@H]1O`, the negative-log IC50 (pIC50) is less than 4.30.

As usually defined, the pIC50 is the IC50 on a negative log10 scale, so that one unit is a factor of ten.
